Starred links: 1 amine or outer side, 2 acyl side, 3 side chain; linkers in the order of their positions; H or OH if unused. Non-standard residues stand in square brackets, D forms with d. Residues, ends and D or L forms follow the SMILES beside them. Trp(1-CMe2(2S-oxiranyl)) = CC(C)([C@H]1CO1)n1cc(C[C@H](N)C(=O)O)c2ccccc21; Trp(1-(1,1-Me2-allyl)) = C=CC(C)(C)n1cc(C[C@H](N)C(=O)O)c2ccccc21; X3 = CC(C)([C@H](O)CCl)n1cc(C[C@H](N[*:1])C(=O)[*:2])c2ccccc21; Tyr(3-NO2) = N[C@@H](Cc1ccc(O)c([N+](=O)[O-])c1)C(=O)O; X1 = COC(OC)C(C)C[C@@H](C(=O)[*:2])N(C)[*:1]; X2 = C[C@H](CO)C[C@@H](C(=O)[*:2])N(C)[*:1]; Gly(E-crotyl) = C/C=C/C[C@H](N)C(=O)O; NMeL = CN[C@@H](CC(C)C)C(=O)O
Experiments:
[1] = system: Mycobacterium tuberculosis; assay: Bactericidal activity against Mycobacterium tuberculosis H37Rv harboring LuxAB gene assessed as reduction in microbial growth by measuring reduction in relative luminescence units after 14 days by luminometric method; assay type: functional; details: 336 h
Method in brief: (§1)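 Viability was read from an H37Rv luminescent reporter strain carrying plasmid pMV306hsp+LuxAB+G13+CDE. It was incubated with compound for two weeks, with luminescence read on days 7 and 14.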

[2] = system: Mycobacterium tuberculosis; assay: Bactericidal activity against Mycobacterium tuberculosis H37Rv harboring LuxAB gene assessed as reduction in microbial growth by measuring reduction in relative luminescence units after 7 days by luminometric method; assay type: functional; details: 168 h; method in brief: as §1

Compound | MBC [1] [µM] | MBC [2] [µM]
C=CC(C)(C)n1cc(C[C@@H]2NC(=O)[C@H](C/C=C/C)NC(=O)[C@H](CC(C)C)NC(=O)[C@H](CC(C)C)N(C)C(=O)[C@H](C)NC(=O)[C@H](Cc3ccc(O)cc3)NC(=O)[C@H](CC(C)C)N(C)C2=O)c2ccccc21 (HELM PEPTIDE1{A.[meL].L.[C/C=C/C[C@H](N[*:1])C(=O)[*:2]].[C=CC(C)(C)n1cc(C[C@H](N[*:1])C(=O)[*:2])c2ccccc21].[meL].Y}$PEPTIDE1,PEPTIDE1,1:R1-7:R2$$$V2.0) | 5.2 | > 10
C=CC(C)(C)n1cc(C[C@@H]2NC(=O)[C@H](C/C=C/C)NC(=O)[C@H](CC(C)C)NC(=O)[C@H](C[C@H](C)CO)N(C)C(=O)[C@H](C)NC(=O)[C@H](Cc3ccc(O)c([N+](=O)[O-])c3)NC(=O)[C@H](CC(C)C)N(C)C2=O)c2ccccc21 (cyclo(A[X2]L[Gly(E-crotyl)][Trp(1-(1,1-Me2-allyl))][NMeL][Tyr(3-NO2)])) | 9.6 | > 10
C/C=C/C[C@@H]1NC(=O)[C@H](CC(C)C)NC(=O)[C@H](CC(C)C)N(C)C(=O)[C@H](C)NC(=O)[C@H](Cc2ccc(O)c([N+](=O)[O-])c2)NC(=O)[C@H](CC(C)C)N(C)C(=O)[C@H](Cc2cn(C(C)(C)[C@H](O)CCl)c3ccccc23)NC1=O (cyclo(A[NMeL]L[Gly(E-crotyl)][X3][NMeL][Tyr(3-NO2)])) | 3.1 | > 10
CO[C@H]1/C=C/O[C@@]2(C)Oc3c(C)c(O)c4c(O)c(c(/C=N/N5CCN(C)CC5)c(O)c4c3C2=O)NC(=O)/C(C)=C\C=C\[C@H](C)[C@H](O)[C@@H](C)[C@@H](O)[C@@H](C)[C@H](OC(C)=O)[C@@H]1C [RIFAMPIN] | 0.12 | 0.24
C/C=C/C[C@@H]1NC(=O)[C@H](CC(C)C)NC(=O)[C@H](CC(C)C)N(C)C(=O)[C@H](C)NC(=O)[C@H](Cc2ccc(O)c([N+](=O)[O-])c2)NC(=O)[C@H](CC(C)C)NC(=O)[C@H](Cc2cn(C(C)(C)[C@H]3CO3)c3ccccc23)NC1=O (cyclo(A[NMeL]L[Gly(E-crotyl)][Trp(1-CMe2(2S-oxiranyl))]L[Tyr(3-NO2)])) | 2.2 | > 10
C/C=C/C[C@@H]1NC(=O)[C@H](CC(C)C)N2C(=O)[C@H](CC(C)[C@H]2O)N(C)C(=O)[C@H](C)NC(=O)[C@H](Cc2ccc(O)c([N+](=O)[O-])c2)NC(=O)[C@H](CC(C)C)N(C)C(=O)[C@H](Cc2cn(C(C)(C)[C@H]3CO3)c3ccccc23)NC1=O (some centres undefined) | 0.88 | > 10
C=CC(C)(C)n1cc(C[C@@H]2NC(=O)[C@H](C/C=C/C)NC(=O)[C@H](CC(C)C)NC(=O)[C@H](CC(C)C)N(C)C(=O)[C@H](C)NC(=O)[C@H](Cc3ccc(O)c([N+](=O)[O-])c3)NC(=O)[C@H](CC(C)C)N(C)C2=O)c2ccccc21 (cyclo(A[NMeL]L[Gly(E-crotyl)][Trp(1-(1,1-Me2-allyl))][NMeL][Tyr(3-NO2)])) | 4.5 | > 10
C/C=C/C[C@@H]1NC(=O)[C@H](CC(C)C)NC(=O)[C@H](CC(C)C(OC)OC)N(C)C(=O)[C@H](C)NC(=O)[C@H](Cc2ccc(O)c([N+](=O)[O-])c2)NC(=O)[C@H](CC(C)C)N(C)C(=O)[C@H](Cc2cn(C(C)(C)[C@H]3CO3)c3ccccc23)NC1=O (stereo partly drawn) (cyclo(A[X1]L[Gly(E-crotyl)][Trp(1-CMe2(2S-oxiranyl))][NMeL][Tyr(3-NO2)])) | 1.1 | > 10
C/C=C/C[C@@H]1NC(=O)[C@H](CC(C)C)N2C(=O)[C@H](C[C@@H](C)[C@H]2O)N(C)C(=O)[C@H](C)NC(=O)[C@H](Cc2ccc(O)c([N+](=O)[O-])c2)NC(=O)[C@H](CC(C)C)N(C)C(=O)[C@H](Cc2cn(C(C)(C)[C@H](O)CO)c3ccccc23)NC1=O | 0.58 | > 10
NNC(=O)c1ccncc1 [ISONIAZID] | 4 | 0.99
C/C=C/C[C@@H]1NC(=O)[C@H](CC(C)C)N2C(=O)[C@H](C[C@](C)(O)[C@H]2O)N(C)C(=O)[C@H](C)NC(=O)[C@H](Cc2ccc(O)c([N+](=O)[O-])c2)NC(=O)[C@H](CC(C)C)N(C)C(=O)[C@H](Cc2cn(C(C)(C)[C@H]3CO3)c3ccccc23)NC1=O | 4.6 | > 10
C/C=C/C[C@@H]1NC(=O)[C@H](CC(C)C)NC(=O)[C@H](CC(C)C)N(C)C(=O)[C@H](C)NC(=O)[C@H](Cc2ccc(O)c([N+](=O)[O-])c2)NC(=O)[C@H](CC(C)C)N(C)C(=O)[C@H](Cc2cn(C(C)(C)[C@H]3CO3)c3ccccc23)NC1=O (cyclo(A[NMeL]L[Gly(E-crotyl)][Trp(1-CMe2(2S-oxiranyl))][NMeL][Tyr(3-NO2)])) | 1 | > 10

From ChEMBL document CHEMBL4613246, “Antimycobacterial Rufomycin Analogues from Streptomyces atratus Strain MJM3502” (J Nat Prod, 2020)
